Source: PubChem BioAssay
Only some compounds are listed: those with a hit (about 1.7% of all), similar ones and a draw of the others.
Pemphigus Ab inh: human desmoglein-3 autoantibody binding inhibition; P32926; DSG3-coupled beads, scFv-anti-DSG3-GFP binding, flow cytometry; active compounds read low; binding (percent of control), % at 10 µM; 0.48% of 310,000 active; AID 588358;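 active means binding more than 3 SD below its plate's average and above zero; inconclusive means below that plate limit but binding exactly zero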;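 further: hits lower antibody fragment binding to DSG3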
Target sequence (P32926 whole entry, looked up, the tested form may be a part): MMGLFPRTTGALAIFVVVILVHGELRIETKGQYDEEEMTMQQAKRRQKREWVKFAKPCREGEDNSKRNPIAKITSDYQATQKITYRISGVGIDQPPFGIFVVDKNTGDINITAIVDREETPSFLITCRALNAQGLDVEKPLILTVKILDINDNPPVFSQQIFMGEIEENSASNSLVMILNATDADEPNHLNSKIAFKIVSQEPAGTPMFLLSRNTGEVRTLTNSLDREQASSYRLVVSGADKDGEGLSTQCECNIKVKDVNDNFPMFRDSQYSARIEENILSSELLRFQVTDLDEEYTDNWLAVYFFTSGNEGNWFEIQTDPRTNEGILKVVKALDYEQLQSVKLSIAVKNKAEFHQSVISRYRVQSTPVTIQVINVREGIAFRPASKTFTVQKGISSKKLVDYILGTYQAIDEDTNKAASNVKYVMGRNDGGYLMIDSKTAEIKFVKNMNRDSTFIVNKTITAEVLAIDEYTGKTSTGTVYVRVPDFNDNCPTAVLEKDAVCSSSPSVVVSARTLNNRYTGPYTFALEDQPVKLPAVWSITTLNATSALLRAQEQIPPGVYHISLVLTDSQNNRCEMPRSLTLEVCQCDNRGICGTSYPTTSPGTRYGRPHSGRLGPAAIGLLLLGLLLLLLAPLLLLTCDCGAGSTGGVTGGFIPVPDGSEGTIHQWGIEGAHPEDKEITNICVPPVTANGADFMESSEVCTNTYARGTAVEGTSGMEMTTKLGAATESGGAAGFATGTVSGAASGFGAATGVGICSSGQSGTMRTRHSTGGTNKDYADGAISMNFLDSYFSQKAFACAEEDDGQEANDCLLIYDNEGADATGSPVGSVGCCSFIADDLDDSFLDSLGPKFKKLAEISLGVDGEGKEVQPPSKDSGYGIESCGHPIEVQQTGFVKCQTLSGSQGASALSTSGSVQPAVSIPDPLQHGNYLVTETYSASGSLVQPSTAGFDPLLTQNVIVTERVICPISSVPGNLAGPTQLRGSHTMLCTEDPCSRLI
Vif imaging: HIV Vif inhibition; AID 602346; 0.35% of 340,000 active; inhibition, % at 7.49 µM; HEK293T cells, Vif self-association by quenched fluorescence, imaging, 24 h; in the data active means inhibition above about 50%, passing the limit was not always enough; inconclusive means no clear call, values can overlap the other calls; inactive means below about 31%
Myeloid diff 2: promotes myeloid progenitor differentiation. 1% of 360,000 active. calls only at 10 µM. AID 624256. ER-HoxA9 myeloid progenitors, lysozyme-GFP differentiation, flow cytometry;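 active means normalized GFP-positive differentiation at or above the plate's own cutoff, the solvent-only control mean plus 3 SD; inconclusive means no clear call, values can overlap the other calls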;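 further: cells exposed to compound for four days before flow analysis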
T cell modulator: T cell immune modulation candidate; 2C CD8+ T cell-vesicle binding, flow cytometry; active compounds read low; response (vesicle binding), % at 7 µM; 0.068% of 330,000 active;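 active means response, share of CD8 T cells binding vesicles, and their 90th percentile fluorescence all below set limits, cut at about 80% in these data, passing the limit was not always enough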;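 further: values below 100% mean blocked vesicle binding to the CD8+ T cells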
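Also added: QL9-peptide-loaded Drosophila micro-vesicles bearing Ld, ICAM-1 and B7-1; Test system: purified 2C TCR transgenic mouse naive CD8+ T cells; Measured by: cytometric PE anti-B7-1 and Alexa647 anti-CD8 signals after 1% paraformaldehyde fixation; Timing: binding step 1.5 h, 37 °C, antibody labelling 20 min, ice.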
* = called active by the depositor.

COc1ccc(Cn2c(=O)oc3ccccc32)cc1OC was read as Pemphigus Ab inh 101.9, Vif imaging -24.3 and Myeloid diff 2 inactive.
For O=C(NCCNC(=O)Nc1ccc(Cl)cc1)Nc1ccc(Cl)cc1 the results were Vif imaging -1.1 and Myeloid diff 2 active.
For COCCCn1cc(CN2CC(N3CCSCC3)CS2(=O)=O)nn1 (stereo unspecified) the results were Myeloid diff 2 inactive.
CCOC(=O)C1CCN(c2ccc([N+](=O)[O-])cc2)CC1 was read as Pemphigus Ab inh 82.2, Vif imaging -0.5, Myeloid diff 2 inactive and T cell modulator 135.3.
`CN(C)C=Nc1c(Br)cc(Br)c2nonc12` gave Pemphigus Ab inh 260.2, Vif imaging 69.6*, Myeloid diff 2 inactive and T cell modulator 130.0.
CCC(C)N=Cc1c(Nc2ccccc2)nc2c(C)cccn2c1=O (stereo unspecified) was read as Pemphigus Ab inh 103.1, Vif imaging -5.3, Myeloid diff 2 inactive and T cell modulator 282.9.
Screening CCOC(=O)C1CCCN(S(=O)(=O)c2ccc3c(c2)N(C)C(=O)CC(=O)N3C)C1 (stereo unspecified) returned Pemphigus Ab inh 104.6, Vif imaging -1.9, Myeloid diff 2 active and T cell modulator 280.0.
For CNc1nc(-c2ccccc2)[n+](-c2ccc(C)cc2)s1 the results were Pemphigus Ab inh 1.4*, Vif imaging -0.9, Myeloid diff 2 inactive and T cell modulator 589.9.
CSCCC(NS(=O)(=O)c1ccc2ccccc2c1)C(=O)OCC(=O)c1ccc(C(C)C)cc1 (stereo unspecified) was read as Pemphigus Ab inh 98.2, Vif imaging -6.6, Myeloid diff 2 active and T cell modulator 678.1.
O=S1(=O)CC2SC(=S)N(c3ccccc3)C2C1 (stereo unspecified) was read as Pemphigus Ab inh 100.9, Vif imaging -4.7, Myeloid diff 2 inactive and T cell modulator 232.3.
`CC(=O)Nc1ccc(S(=O)(=O)N2CCN=C2SCc2ccc([N+](=O)[O-])cc2)cc1` gave Pemphigus Ab inh 102.1, Vif imaging -8.9, Myeloid diff 2 inactive and T cell modulator 156.8.
For O=C(NCC(c1cccs1)N1CCc2ccccc21)c1ccccc1 (stereo unspecified) the results were Pemphigus Ab inh 101.9, Vif imaging -9.9, Myeloid diff 2 active and T cell modulator 244.3.
`O=C(COc1cc(Cl)c(Cl)cc1Cl)NCCN1CCOCC1` gave Myeloid diff 2 active and T cell modulator 252.2.
Screening Cn1c(N)c(C(=O)COC(=O)C2Cc3ccccc3CN2S(C)(=O)=O)c(=O)n(C)c1=O (stereo unspecified) returned Pemphigus Ab inh 75.7*, Vif imaging -1.0 and Myeloid diff 2 inactive.
CCOC(=O)c1nn(-c2ccccc2)c(=O)c2c(N)scc12 was read as Pemphigus Ab inh 91.0, Vif imaging -2.6, Myeloid diff 2 inactive and T cell modulator 213.6.
`Cc1oc(C)c2c(=O)ccc3c(c12)OC(N)=C(C#N)C3c1ccc(F)cc1` (stereo unspecified) gave Pemphigus Ab inh 89.8, Vif imaging -1.6, Myeloid diff 2 active and T cell modulator 154.3.
COc1ccc(C2=Nn3c(nnc3-c3ccccc3F)SC2)cc1OCC1CC1 was read as Vif imaging -7.4, Myeloid diff 2 inactive and T cell modulator 316.1.
For CC(C)[N+]1=C2C=CC=CC=C2SC12C([N+](=O)[O-])=CC(=[N+]([O-])[O-])C=C2[N+](=O)[O-] (stereo unspecified) the results were Pemphigus Ab inh 66.4*, Vif imaging 0.1, Myeloid diff 2 active and T cell modulator 258.7.
For COc1cccc(-c2c(-c3cc(OC)cc(OC)c3)n(C)c3ccc(-c4cnc(OC)nc4)cc23)c1 the results were Pemphigus Ab inh 102.8, Vif imaging -8.3, Myeloid diff 2 inactive and T cell modulator 372.4.
For N#C/C(=C(/O)CN1CCCCC1)c1nc(-c2ccc(Cl)cc2)cs1 the results were Pemphigus Ab inh 103.4, Vif imaging -0.7, Myeloid diff 2 inactive and T cell modulator 179.3.
Cc1ccc(S(=O)(=O)Nc2cc(C)cn(Cc3ccc(F)cc3)c2=O)cc1 was read as Pemphigus Ab inh 126.6, Vif imaging 1.0, Myeloid diff 2 inactive and T cell modulator 356.4.
For c1ccc2nc(-c3ccc(N4CCOCC4)cc3)ccc2c1 the results were Pemphigus Ab inh 100.0, Vif imaging 6.2, Myeloid diff 2 inactive and T cell modulator 612.0.
`CCOC(=O)c1c(NC(=O)C(NCCN(C)C)c2ccccc2)sc2c1CCCC2` (stereo unspecified) gave Pemphigus Ab inh inconclusive, Vif imaging -0.7, Myeloid diff 2 inactive and T cell modulator 787.2.
For Cc1onc(-c2c(F)cccc2Cl)c1C(=O)OCC(=O)Nc1cccc(S(=O)(=O)N(C)C)c1 the results were Pemphigus Ab inh 109.2, Vif imaging -15.2 and Myeloid diff 2 inactive.
Screening NC(Cc1ccc(C(F)(F)F)cc1)c1csc(NC(=O)Nc2ccccc2Oc2ccccc2)n1 (stereo unspecified) returned Vif imaging 2.3 and Myeloid diff 2 active.
`Cc1cc(C)c2nc3sc(C(=O)N4CCOCC4)c(N)c3cc2c1` gave Pemphigus Ab inh 91.8, Vif imaging 67.4* and T cell modulator 705.9.
Screening Nc1ccc(-c2cnc(-c3ccc(N)cc3)nc2)cc1 returned Pemphigus Ab inh 103.8, Vif imaging 76.8*, Myeloid diff 2 inactive and T cell modulator 585.1.
Screening Cc1ccc(C)c2nc3sc(C(=O)N4CCOCC4)c(N)c3cc12 returned Pemphigus Ab inh 110.1, Vif imaging 4.3, Myeloid diff 2 inactive and T cell modulator 235.6.
For CN1/C(=C\C(=O)COC(=O)Cn2nnc(-c3ccccc3)n2)C(C)(C)c2ccccc21 the results were Pemphigus Ab inh inconclusive, Vif imaging -4.1, Myeloid diff 2 active and T cell modulator 512.6.
`CC1(C(=O)NS(=O)(=O)c2ccc(Cl)s2)CCN1C(=O)C1(c2ccccc2)CCCC1` (stereo unspecified) gave Vif imaging 5.8 and Myeloid diff 2 inactive.
For CCCOC(=O)CSc1nc(N)c(C#N)c(CC)c1C#N the results were Pemphigus Ab inh 12.5*, Vif imaging -2.6, Myeloid diff 2 inactive and T cell modulator 164.3.
O=C(/C=C/c1cccc([N+](=O)[O-])c1)c1ccc([N+](=O)[O-])o1 was read as Pemphigus Ab inh 108.2, Vif imaging inconclusive, Myeloid diff 2 active and T cell modulator 321.3.
For CC(C)(C)NS(=O)(=O)c1ccc(NC(=O)c2cc(-c3ccccc3)nc3ccccc23)cc1 the results were Pemphigus Ab inh 65.3*, Vif imaging -5.2, Myeloid diff 2 inactive and T cell modulator 644.7.
For CCN(CC)C(=O)CN1C(=O)c2cccc3cccc1c23 the results were Pemphigus Ab inh 104.2, Vif imaging -3.8, Myeloid diff 2 inactive and T cell modulator 156.7.
N=c1c2c3c(sc2nc2n1CCC2)CCCC3 was read as Pemphigus Ab inh 99.6, Vif imaging -17.0, Myeloid diff 2 inactive and T cell modulator 619.3.
`CN(C)c1ccc(/C=C/c2nc3ccccc3c(=O)n2-c2ccc(C(=O)O)cc2)cc1` gave Pemphigus Ab inh 93.3, Vif imaging 17.5, Myeloid diff 2 active and T cell modulator 228.9.
